Source: ChEMBL document CHEMBL5046304, “Novel Pyridazin-3(2H)-one-Based Guanidine Derivatives as Potential DNA Minor Groove Binders with Anticancer Activity” (ACS Med Chem Lett, 2022)

Experiments:
NCI-H460 = experiment: Cytotoxicity against human NCI-H460 cells assessed as reduction in cell viability at 100 uM after […] by MTT assay; format: functional
In short: (§1)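 Percentage inhibition of cell viability; values are means of three experiments.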

A2780 [1] = experiment: Cytotoxicity against human A2780 cells assessed as reduction in cell viability at 100 uM after 96 hrs by MTT assay; format: functional; in short: as §1
MCF7 = experiment: Cytotoxicity against human MCF7 cells assessed as reduction in cell viability at 100 uM after 96 hrs by MTT assay; format: functional; in short: as §1
Salmon testes DNA = experiment: Binding affinity to salmon sperm DNA assessed as thermal stability by measuring change in melting temperature at 15 uM at pH 7 by spectrophotometric analysis; format: nucleic-acid assay; conditions: Salmo salar
A2780 [2] = experiment: Cytotoxicity against human A2780 cells assessed as reduction in cell viability measured after 96 hrs by MTT assay; format: functional, cell-based; conditions: A2780, 96 h

For `Cn1nccc(CNC(=N)N)c1=O`, the inhibition at 100 µM (NCI-H460) was 1%, the inhibition at 100 µM (A2780 [1]) was 18% and the inhibition at 100 µM (MCF7) was 1%.
For `N=C(N)NCc1ccc(Cn2ncc(CNC(=N)N)cc2=O)cc1`, the ΔTm (Salmon testes DNA) was 1.2 °C, the inhibition at 100 µM (NCI-H460) was 35% and the inhibition at 100 µM (A2780 [1]) was 33%. The inhibition at 100 µM (MCF7) was 23%.
With `Cn1nc(CNC(=N)N)ccc1=O` the inhibition at 100 µM (NCI-H460) was 4%, the inhibition at 100 µM (A2780 [1]) was 11% and the inhibition at 100 µM (MCF7) was 20%.
`N=C(N)NCc1cnn(Cc2ccccc2)c(=O)c1` showed an inhibition at 100 µM (NCI-H460) of 1%, an inhibition at 100 µM (A2780 [1]) of 40% and an inhibition at 100 µM (MCF7) of 13%.
`Cc1cc(=O)n(Cc2ccc(CNC(=N)N)cc2)nc1CNC(=N)N` was tested, and the IC50 (A2780 [2]) was 21 µM, the ΔTm (Salmon testes DNA) was 1.2 °C and the inhibition at 100 µM (NCI-H460) was 34%. The inhibition at 100 µM (A2780 [1]) was 59% and the inhibition at 100 µM (MCF7) was 22%.
Work on `N=C(N)NCc1ccnn(Cc2ccccc2)c1=O` yielded an inhibition at 100 µM (NCI-H460) of 15%, an inhibition at 100 µM (A2780 [1]) of 41% and an inhibition at 100 µM (MCF7) of 46%.
`N=C(N)NCc1ccc(Cn2nc(CNC(=N)N)ccc2=O)cc1` was tested, and the ΔTm (Salmon testes DNA) was 1.4 °C.
In the case of `Cc1cc(=O)n(Cc2ccc(CF)cc2)nc1CNC(=N)N`, the inhibition at 100 µM (NCI-H460) is reported as 5%, the inhibition at 100 µM (A2780 [1]) is reported as 34% and the inhibition at 100 µM (MCF7) is reported as 13%.
Work on `Cn1ncc(CNC(=N)N)cc1=O` yielded an inhibition at 100 µM (NCI-H460) of 13%, an inhibition at 100 µM (A2780 [1]) of 24% and an inhibition at 100 µM (MCF7) of 2%.
For `Cc1cc(=O)n(Cc2ccc(CCl)cc2)nc1CNC(=N)N`, the IC50 (A2780 [2]) was over 100 µM, the inhibition at 100 µM (NCI-H460) was 7% and the inhibition at 100 µM (A2780 [1]) was 54%. The inhibition at 100 µM (MCF7) was 25%.
For `Cc1cc(=O)n(Cc2ccccc2)nc1CNC(=N)N`, the inhibition at 100 µM (NCI-H460) was 2%, the inhibition at 100 µM (A2780 [1]) was 23% and the inhibition at 100 µM (MCF7) was 18%.
Work on `COCc1ccc(Cn2nccc(CNC(=N)N)c2=O)cc1` yielded an inhibition at 100 µM (NCI-H460) of 1% and an inhibition at 100 µM (A2780 [1]) of 38%.
For `N=C(N)NCc1ccc(Cn2nccc(CNC(=N)N)c2=O)cc1`, the ΔTm (Salmon testes DNA) was 1.1 °C.
For `Cc1cc(=O)n(C)nc1CNC(=N)N`, the inhibition at 100 µM (NCI-H460) was 2%, the inhibition at 100 µM (A2780 [1]) was 20% and the inhibition at 100 µM (MCF7) was 12%.
